Screens as filed in PubChem BioAssay.
D1 mod: allosteric modulators of human D1 dopamine receptor. P21728. HEK293 D1, CRE-luciferase, dopamine EC30 potentiation; actives deviate in either direction. B-score at 10 µM. 5.9% of 58,000 active. AID 641;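 active = luminescence count or its row- and column-corrected plate score outside the 99.7% band of the plate's sample wells, on either side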
Target sequence (P21728 whole entry, looked up): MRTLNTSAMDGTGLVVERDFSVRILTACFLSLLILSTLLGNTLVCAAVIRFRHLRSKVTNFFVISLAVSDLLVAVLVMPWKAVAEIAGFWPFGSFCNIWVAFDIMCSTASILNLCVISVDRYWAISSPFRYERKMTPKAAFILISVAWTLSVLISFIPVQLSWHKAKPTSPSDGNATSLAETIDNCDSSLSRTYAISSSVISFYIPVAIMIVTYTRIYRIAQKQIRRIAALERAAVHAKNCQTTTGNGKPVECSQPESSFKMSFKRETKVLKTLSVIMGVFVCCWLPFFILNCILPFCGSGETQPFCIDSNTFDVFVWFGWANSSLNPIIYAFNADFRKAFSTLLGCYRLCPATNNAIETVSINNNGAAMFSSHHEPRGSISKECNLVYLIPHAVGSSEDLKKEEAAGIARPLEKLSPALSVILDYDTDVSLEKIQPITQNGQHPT
SF1 activator: activates the human nuclear receptor SF-1; Q13285; CHO-K1 Gal4-SF-1 LBD luciferase reporter; % increase over DMSO SF-1-specific signal; activation, % at 10 µM; 1.9% of 65,000 active;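 active = activation above the mean activation of all tested compounds plus 3 SD, cut at about 50% in these data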
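Test system: CHO-K1 cells co-transfected with Gal4 DBD–human SF-1 LBD, 5xGal4 luciferase reporter. Quantity: 4,000 cells per well. Compound: 10 µM only. Incubation: compound added 1 h post-seeding, 20 h exposure at 37 °C, 5% CO2. Detection: SteadyLite luciferase luminescence. Replication: one test per compound.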
JNK3 blocker: blocks human JNK3 kinase activity. P53779. purified JNK3 kinase activity, HTS. inhibition, % at 8 µM. 0.61% of 60,000 active; in the data active = inhibition above about 17%;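 note: 0% = DMSO and 100% = reference inhibitor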
RORA act: activates the human nuclear receptor RORA. P35398. CHO-K1 Gal4-RORA LBD luciferase reporter, luminescence; percent increase over mock-subtracted basal signal. activation, % at 10 µM. 1.5% of 65,000 active;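 active = activation above the mean of all tested compounds plus 3 SD, cut at about 49% in these data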;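 note: 0% = DMSO-treated RORA cells and 100% = added signal equal to DMSO minus mock-transfected cells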
HEK293 NFkB inh: inhibitors of the PMA/ionomycin-induced NF-kB reporter in HEK293 cells. HEK-293 NF-kB luciferase reporter, luminescence. inhibition, % at 3 µM. 0.21% of 62,000 active;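 active = inhibition above the mean of all tested compounds plus 3 SD, cut at about 40% in these data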;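 note: 0% = stimulated DMSO wells and 100% = 10 µM reference inhibitor 5653914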
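System – HEK-293 cells with stable firefly luciferase reporter driven by four HIV NF-kB elements · Doses – one dose, 3 µM · Schedule – 1 h compound pre-incubation, 16 h PMA/ionomycin at 37 °C · Technique – luminescence from luciferase substrate reagent · Measure – percent inhibition normalized per plate to DMSO and reference-inhibitor controls · Replicates – tested once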
* hit, by the source's call; . = no result shown. Only some compounds are listed: those with a hit (about 7.9% of all), similar ones and a draw of the others.

SMILES	D1 mod	SF1 activator	JNK3 blocker	RORA act	HEK293 NFkB inh
O=C(Nc1ccc2c(c1)OCO2)c1ccc(CN2CCOCC2)cc1	0.45	52*	-3	49*	-17
O=C(CSc1nnc(-c2ccccc2Cl)o1)N1CCCCC1	0.52	20	-3	65*	-8
Cc1ccc(-c2nc(C#N)c(NCc3ccco3)o2)cc1	1.7	6	-3	89*	1
Cc1cc(C)cc(NC2=NC3(CCCCC3)N=C(N)N2)c1	-5.3*	-12	0	8	-4
CCOC(=O)N1CCN(CC(O)c2ccc3c(c2)CCN3)CC1 (stereo not given)	-3.9*	2	-1	8	2
Cn1c(=O)[nH]c(=O)c2c1nc(Sc1nc3ccccc3s1)n2Cc1ccccc1	4*	11	-2	4	9
O=C1CCCC2=C1C(c1ccccc1)CC(=O)N2c1ccccc1 (stereo not given)	0.21	-1	2	0	13
O=c1[nH]c(=O)n(C2CCCO2)cc1Br (stereo not given)	0.19	0	-3	-5	9
COc1ccc(N=CC2=C(O)CC(C)(C)CC2=O)cc1	-0.34	87*	1	45	4
Cc1nc2oc3c(NCc4ccccn4)ncnc3c2c2c1COC(C)(C)C2	12*	6	7	-1	8
Cc1ccccc1-c1n[nH]c(=S)o1	-0.13	8	27*	-7	4
COc1ccc(-c2nc(-c3cccc(C)c3)no2)cc1OC	-0.66	59*	2	61*	-14
c1ccc(CNc2ncnc3ccccc23)cc1	.	-40	0	-56	22
CC(C)(O)c1cc(=O)sc2nc3ccccc3n12	0.072	53*	.	71*	-19
O=C(O)[C@@H]1CCCC[C@@H]1C(=O)N1CCc2ccccc2C1CN1C(=O)c2ccccc2C1=O (stereo not given in full)	.	12	-4	22	59*
Cc1ccc2nc(SCC(=O)N3CCCC3)[nH]c2c1	-0.96	53*	5	74*	-29
Cc1nnc(NC(=O)c2cc3n(n2)C(C(F)(F)F)CC(C2CC2)N3)s1 (stereo not given)	-0.36	-7	-3	3	0
CCn1c(=NC(=O)c2ccc(S(=O)(=O)N3CCOCC3)cc2)sc2cccc(OC)c21	0.56	1	0	7	10
c1ccc2c(c1)NC1(CCCC1)n1c-2nc2ccccc21	-1.3	59*	-2	40	-12
Cc1cccc(-n2ncc3c(NCc4cccnc4)ncnc32)c1	-5.1*	56*	0	73*	-6
Nc1nc(CSc2nc3ccccc3[nH]2)nc(N2CCOCC2)n1	1.2	12	10	-11	10
Cc1cc(=O)oc(C)c1C(=O)NCCN1CCOCC1	-0.31	-17	-8	-18	.
Cc1cc(C)nc(NC(=O)NS(=O)(=O)N2CCCCCC2)n1	-0.67	28	-11	-3	16
O=C(Nc1ccc2c(c1)OCCO2)NC1(C(F)(F)F)Oc2ccccc2O1	-3*	12	-1	-23	12
CC(C)n1c(SCc2ccccc2F)nc2c1c(=O)n(C)c(=O)n2C	1.1	9	4	-2	4
SMILES	D1 mod	SF1 activator	JNK3 blocker	RORA act	HEK293 NFkB inh
COc1ccc(N2CCN(CCNC(=O)CCCn3c(=O)[nH]c4cc(Cl)ccc4c3=O)CC2)cc1	-2	-5	.	-6	8
COc1ccc(-c2nnc(SCC(=O)/C(C#N)=C(\C)N)o2)cc1	-3.2*	1	0	-10	-37
Cc1ccccc1OCc1nc2c3cnn(C)c3ncn2n1	0.21	37	.	50*	-22
O=C(CCCn1c(=O)c2sccc2n(Cc2ccc(F)cc2)c1=O)NCc1ccco1	0.24	21	-4	14	14
COc1ccc2nc(N3CCCCC3)c(C#N)cc2c1	-0.048	50*	-1	31	2
Cc1[nH]c2ccc(-c3nnc(SCC(=O)NCc4ccco4)n3Cc3ccccc3)cc2c1C	0.039	-1	.	-5	18
CC(C)C(=O)Nc1ccc(-c2nc3cccnc3o2)cc1	-3.2*	-5	3	12	-28
c1ccc2c(c1)NC(c1ccncc1)n1c-2nc2ccccc21 (stereo not given)	1.5	31	9	21	.
Oc1[nH]c2ccccc2c1C=Nc1ccc2c(c1)OCO2	-4.4*	62*	36*	84*	-52
O=C(OCC#CCSc1nc2ccccc2s1)c1ccco1	-0.3	23	-7	12	-10
CC1=CCC2(CO)COC(c3ccccc3O)C1C2 (stereo not given)	-4.2	2	-5	13	2
N#Cc1c(-c2ccco2)nc(SCC(=O)Nc2cccc(Cl)c2)[nH]c1=O	-1.9	-22	25*	-7	8
COCC(=O)Nc1cccc(Br)c1	-1.4	4	2	5	5
CCOC(=O)c1ccc2ncc(C(=O)OCC)c(NCCN(C)C)c2c1	2.9*	4	-2	-18	-2
COc1ccc(NC(=O)c2ccco2)cc1NC(=O)c1ccc(C)cc1	-0.52	-8	4	6	15
Nc1nncn1C(=O)CCCOc1ccc(Cl)cc1Cl	1	-3	4	-12	14
Cn1c(C(=O)NC2CC2)cc2c(=O)n(C)c3ccccc3c21	0.25	0	1	-24	9
Clc1ccc(Cn2ncc3c(N4CCOCC4)ncnc32)cc1	-0.29	3	-5	-1	4
c1coc(-c2nnc3sc(-c4cccs4)nn23)c1	.	3	-4	22	.
O=C(COc1ccc2ccccc2c1CN1CCOCC1)N1CCc2ccccc21	-0.16	-10	0	-27	14
COC(=O)CSc1cc(SCC(=O)OC)c(C#N)c(SCC(=O)OC)c1	-4.6*	4	-8	-10	0
CC(C)Oc1ccc(C2C(C(=O)c3ccco3)=C(O)C(=O)N2Cc2cccnc2)cc1 (stereo not given)	0.42	39	-2	70*	15
O=C(Nc1ccc(-c2nc3ccccc3[nH]2)cc1)C1CCCO1 (stereo not given)	-5*	18	-4	-1	-24
Cc1nc2ccccc2c2oc(C(=O)NCC3COc4ccccc4O3)cc12 (stereo not given)	-3.5*	-16	-5	-11	6
Cc1ccc(-n2nc3c(c2NC(=O)C(C)(C)C)CSC3)c(C)c1	0.26	8	8	-1	-14
SMILES	D1 mod	SF1 activator	JNK3 blocker	RORA act	HEK293 NFkB inh
Cc1ccc2cc3cc(C(=O)N(C)C4CCCCC4)oc3nc2c1	-3.5*	77*	-2	35	-25
CCOC(=O)N1CCC(N2C(=O)c3ccccc3C2Nc2ccc3c(c2)OCCO3)CC1 (stereo not given)	-3.1*	9	7	-23	11
COc1cc2cc(CN(Cc3nnnn3Cc3ccccc3)CC3CCCO3)c(=O)[nH]c2cc1OC (stereo not given)	0.6	0	.	-20	15
COc1cccc(OC)c1-c1nn2c(-c3ccccc3Cl)nnc2s1	.	4	4	-14	.
CCC(=O)N(Cc1ccc(S(N)(=O)=O)cc1)C1CC(=O)N(c2ccc(OC)cc2)C1=O (stereo not given)	0.26	-4	3	-4	8
NS(=O)(=O)c1ccc(NC(=O)c2ccccc2C(=O)N2CCCCC2)cc1	0.01	-7	-3	-6	16
CCN(CC)c1ccc2cc(NC(=O)CCC(=O)O)c(=O)oc2c1	-7.7*	-59	-14	-66	53*
